Among the data in PubChem BioAssay AID492951 (Molecular Libraries Program, Specialized Chemistry Center, …, 2010) are outcome and inhibition values, retold here.

For the experiment, the target named is Hexokinase-4 (Homo sapiens) (UniProt P35557). Briefly: human glucokinase inhibition, counter-screen for TbHK1 inhibitor project, biochemical, recombinant hGlck (AID 492951). Particulars: G6PDH-coupled NADH absorbance 340 nm, at 10 µM; active compounds read high. Put shortly: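 Test system: purified recombinant human glucokinase (HK4) with G6PDH coupling enzyme / Reagent: 20 mM glucose as reaction starter, plus 1 mM ATP / Timing: 10 min room-temperature compound-enzyme preincubation before glucose addition / Measured by: A340 of NADH / Repeats: three replicates per compound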

Values without a mark were called inactive. The source made the active and inactive calls.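 Rule for the calls: active = inhibition above 10%; inactive = the rest.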

Chain of Hexokinase-4 (Homo sapiens) (P35557 whole entry, looked up): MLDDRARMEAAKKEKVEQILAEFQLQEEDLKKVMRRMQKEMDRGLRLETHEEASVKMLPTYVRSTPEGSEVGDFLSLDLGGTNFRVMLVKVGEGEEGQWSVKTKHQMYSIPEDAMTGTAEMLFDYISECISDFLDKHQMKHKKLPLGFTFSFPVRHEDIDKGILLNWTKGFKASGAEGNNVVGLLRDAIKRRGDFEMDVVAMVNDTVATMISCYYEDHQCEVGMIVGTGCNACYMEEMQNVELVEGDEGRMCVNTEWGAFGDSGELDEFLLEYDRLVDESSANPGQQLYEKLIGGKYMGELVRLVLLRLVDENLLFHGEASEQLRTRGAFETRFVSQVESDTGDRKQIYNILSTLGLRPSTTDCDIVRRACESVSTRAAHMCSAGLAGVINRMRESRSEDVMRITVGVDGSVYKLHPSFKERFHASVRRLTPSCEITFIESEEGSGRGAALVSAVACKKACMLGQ

For the compound `O=C(O)c1ccc(Cl)cc1NC(=O)c1coc2ccccc12`, the outcome was inactive.

The term inhibition denotes the change of the read-out against control, counted positive when it falls. For `O=C1c2ccccc2S(=O)N1c1cccc(F)c1` (stereo not drawn), the inhibition is 8.84%.

On to `CC(=O)Nc1ccc2c(=O)n(-c3ccccc3)sc2c1`, for which the outcome was inactive.

`O=C(O)c1ccc(Cl)cc1NC(=O)C1CCOCC1`: the result was inactive.

With `COc1ccc(C(=O)O)c(NC(=O)c2ccc(Cl)cc2)c1`, the inhibition was 15.8% (active).

`CCc1ccc(C(=O)Nc2cc(Cl)ccc2C(=O)OC)cc1`: the inhibition is 14.5% (active).

For `CCOC(=O)c1ccncc1NC(=O)c1ccc(OC)cc1`, the outcome was inactive.

Take `COc1ccc(C(=O)Nc2cc(C)ccc2C(=O)O)cc1`: the outcome was inactive.

Consider `CC1(c2ccc(C(=O)Nc3cc(Cl)ccc3C(=O)O)cc2)CC1`, for which the result was inactive.

Regarding `CCOC(=O)Cn1sc2ccccc2c1=O`, the outcome was inactive.

Regarding `CCCCCCCC(=O)Nc1cc(Cl)ccc1C(=O)O`, the result was inactive.

For `CN(Cc1ccccc1)C(=O)Cn1sc2ccccc2c1=O`, the inhibition was 30.6% (active).

Turning to `O=c1c2ccc([N+](=O)[O-])cc2sn1-c1ccccc1`, the inhibition is 1.5%.

As to `CN(C)c1cccc(NC(=O)Cn2sc3ccccc3c2=O)c1`, the inhibition was 16.7% (active).

Take `O=C(Nc1cc(Cl)ccc1C(=O)O)c1ccoc1`: the outcome was inactive.

`Cc1ccccc1-n1sc2cc(F)ccc2c1=O`: the result was inactive.

As to `CCCc1ccc(C(=O)Nc2cc(Cl)ccc2C(=O)O)cc1`, the inhibition is 16.8% (active).

Consider `COc1ccc(CC(=O)Nc2cc(Cl)ccc2C(=O)O)cc1`, for which the result was inactive.

Take `CC(C)(C)c1ccc(C(=O)Nc2cc(Cl)ccc2-c2nn[nH]n2)cc1`: the inhibition is 28.4% (active).

As to `O=C(Nc1cc(Cl)ccc1C(=O)O)c1ccsc1`, the result was inactive.

On to `O=C(Nc1ccc([N+](=O)[O-])cc1Cl)c1cc(Cl)ccc1O`, for which the inhibition is 32.1% (active).

`COc1ccc(C(=O)Nc2cc(C(F)(F)F)ccc2C(=O)O)cc1`: the inhibition is 10.5% (active).

With `COc1ccc2sn(-c3ccccc3)c(=O)c2c1`, the inhibition was 13.6% (active).

As for `C=C(C)c1ccc(C(=O)Nc2cc(Cl)ccc2C(=O)O)cc1`, the inhibition is 25.9% (active).

As for `COc1ccc(-c2nc3c(Cl)c(Cl)ccc3c(=O)o2)cc1`, the inhibition was 9.2%.

`O=C(Cn1sc2ccccc2c1=O)N1CCCCC1`: the result was inactive.

As for `CN(C)c1ccc(C(=O)Nc2cc(Cl)ccc2C(=O)O)cc1`, the outcome was inactive.

Turning to `COc1ccc(C(=O)NC(C(=O)O)c2ccccc2)cc1` (stereo not drawn), the result was inactive.

On to `COc1ccc(S(=O)(=O)Nc2cc(Cl)ccc2C(=O)O)cc1`, for which the outcome was inactive.

Turning to `O=c1c(Br)csn1-c1ccc(Br)cc1`, the inhibition was 32.2% (active).

For the compound `O=C(Cn1sc2ccccc2c1=O)Nc1ccc(F)cc1`, the inhibition is 1.7%.

In the case of `COc1ccc(C(=O)Nc2cc(F)cc(F)c2O)cc1`, the outcome was inactive.

On to `O=c1c2ccccc2sn1-c1ccc(Cl)cc1`, for which the inhibition was 35.6% (active).

As to `CC(C)c1cccc(C(=O)Nc2cc(Cl)ccc2C(=O)O)c1`, the outcome was inactive.

In the case of `O=c1c2ccccc2sn1-c1cccc(Cl)c1`, the inhibition was 34.9% (active).

With `CC(C)c1ccc(C(=O)Nc2cc(Cl)ccc2C(=O)O)cc1`, the result was inactive.

For `O=C1c2cccc(Br)c2SCN1c1ccccc1`, the inhibition is 5.5%.

Turning to `O=C(Nc1cc(Cl)ccc1C(=O)O)c1ccc(OC(F)(F)F)cc1`, the inhibition was 13.1% (active).
